# Results reported in ChEMBL document CHEMBL5247575 (J Med Chem, 2018).
# Tested on: Klebsiella pneumoniae
# Test: Synergistic antibacterial activity against Klebsiella pneumoniae 11978 producing OXA-48 assessed as cefepime MIC at 4 ug/ml by broth microdilution method
# Type: functional
# Conditions: dose 4 µg/ml
# How it was run: (§1)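 Broth microdilution per CLSI guidelines, using custom frozen panels. […] Each partner drug was also tested alone. MICs were run in triplicate and the modal value is reported.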
row,Compound,MIC [µg/mL]
1,N#C[C@@H]1CC[C@@H]2CN1C(=O)N2OS(=O)(=O)[O-].[Na+],0.5

# Tested on: Escherichia coli
# Test: Synergistic antibacterial activity against Escherichia coli DH10B transfected with pBC SK (-) PDC-3 assessed as cefepime MIC at 4 ug/ml by broth microdilution method
# Type: functional
# Conditions: dose 4 µg/ml
# How it was run: as §1
row,Compound,MIC [µg/mL]
1,N#C[C@@H]1CC[C@@H]2CN1C(=O)N2OS(=O)(=O)[O-].[Na+],≤ 0.12

# Tested on: Acinetobacter baumannii
# Test: Synergistic antibacterial activity against Acinetobacter baumannii PR363 producing OXA-23 assessed as cefepime MIC at 4 ug/ml by broth microdilution method
# Type: functional
# Conditions: dose 4 µg/ml
row,Compound,MIC [µg/mL]
1,N#C[C@@H]1CC[C@@H]2CN1C(=O)N2OS(=O)(=O)[O-].[Na+],8

# Tested on: Klebsiella pneumoniae
# Test: Synergistic antibacterial activity against Klebsiella pneumoniae 901/1860 producing KPC-3 assessed as cefepime MIC at 8 ug/ml by broth microdilution method
# Type: functional
# Conditions: dose 8 µg/ml
row,Compound,MIC [µg/mL]
1,N#C[C@@H]1CC[C@@H]2CN1C(=O)N2OS(=O)(=O)[O-].[Na+],≤ 0.12

# Tested on: Acinetobacter baumannii
# Test: Synergistic antibacterial activity against Acinetobacter baumannii PR319 producing OXA-23/24/40 assessed as meropenem MIC at 4 ug/ml by broth microdilution method
# Type: functional
# Conditions: dose 4 µg/ml
row,Compound,MIC [µg/mL]
1,N#C[C@@H]1CC[C@@H]2CN1C(=O)N2OS(=O)(=O)[O-].[Na+],16

# Tested on: Pseudomonas aeruginosa
# Test: Antibacterial activity against Pseudomonas aeruginosa CL232 by broth microdilution method
# Type: functional
# Conditions: not given
row,Compound,MIC [µg/mL]
1,N#C[C@@H]1CC[C@@H]2CN1C(=O)N2OS(=O)(=O)[O-].[Na+],> 16

# Tested on: Klebsiella pneumoniae
# Test: Synergistic antibacterial activity against Klebsiella pneumoniae 972/1910 producing KPC-3 assessed as meropenem MIC at 4 ug/ml by broth microdilution method
# Type: functional
# Conditions: dose 4 µg/ml
row,Compound,MIC [µg/mL]
1,N#C[C@@H]1CC[C@@H]2CN1C(=O)N2OS(=O)(=O)[O-].[Na+],≤ 0.12

# Tested on: Klebsiella pneumoniae
# Test: Synergistic antibacterial activity against Klebsiella pneumoniae 660/1568 producing KPC-3 assessed as cefepime MIC at 8 ug/ml by broth microdilution method
# Type: functional
# Conditions: dose 8 µg/ml
# How it was run: as §1
row,Compound,MIC [µg/mL]
1,N#C[C@@H]1CC[C@@H]2CN1C(=O)N2OS(=O)(=O)[O-].[Na+],0.25

# Tested on: Escherichia coli
# Test: Antibacterial activity against Escherichia coli DH10B transfected with pBR322-catI-KPC-2 by broth microdilution method
# Type: functional
# Conditions: not given
row,Compound,MIC [µg/mL]
1,N#C[C@@H]1CC[C@@H]2CN1C(=O)N2OS(=O)(=O)[O-].[Na+],> 16

# Tested on: Klebsiella pneumoniae
# Test: Synergistic antibacterial activity against Klebsiella pneumoniae CAV 1636 producing OXA-181 assessed as cefepime MIC at 4 ug/ml by broth microdilution method
# Type: functional
# Conditions: dose 4 µg/ml
row,Compound,MIC [µg/mL]
1,N#C[C@@H]1CC[C@@H]2CN1C(=O)N2OS(=O)(=O)[O-].[Na+],0.5

# Tested on: Klebsiella pneumoniae
# Test: Synergistic antibacterial activity against Klebsiella pneumoniae 11978 producing OXA-48 assessed as meropenem MIC at 4 ug/ml by broth microdilution method
# Type: functional
# Conditions: dose 4 µg/ml
# How it was run: as §1
row,Compound,MIC [µg/mL]
1,N#C[C@@H]1CC[C@@H]2CN1C(=O)N2OS(=O)(=O)[O-].[Na+],≤ 0.12

# Tested on: Pseudomonas aeruginosa
# Test: Synergistic antibacterial activity against Pseudomonas aeruginosa 839 assessed as meropenem MIC at 4 ug/ml by broth microdilution method
# Type: functional
# Conditions: dose 4 µg/ml
row,Compound,MIC [µg/mL]
1,N#C[C@@H]1CC[C@@H]2CN1C(=O)N2OS(=O)(=O)[O-].[Na+],1

# Tested on: Bacteria
# Test: Inhibition of bacteria ADC-7 assessed as half life using nitrocefin as substrate
# Conditions: not given
row,Compound,T1/2 [min]
1,N#C[C@@H]1CC[C@@H]2CN1C(=O)N2OS(=O)(=O)[O-].[Na+],12

# Tested on: Klebsiella pneumoniae
# Test: Synergistic antibacterial activity against Klebsiella pneumoniae 440/1360 producing KPC-2 assessed as cefepime MIC at 4 ug/ml by broth microdilution method
# Type: functional
# Conditions: dose 4 µg/ml
# How it was run: as §1
row,Compound,MIC [µg/mL]
1,N#C[C@@H]1CC[C@@H]2CN1C(=O)N2OS(=O)(=O)[O-].[Na+],0.5

# Tested on: Klebsiella pneumoniae
# Test: Synergistic antibacterial activity against Klebsiella pneumoniae 440/1360 producing KPC-2 assessed as meropenem MIC at 4 ug/ml by broth microdilution method
# Type: functional
# Conditions: dose 4 µg/ml
# How it was run: as §1
row,Compound,MIC [µg/mL]
1,N#C[C@@H]1CC[C@@H]2CN1C(=O)N2OS(=O)(=O)[O-].[Na+],≤ 0.12

# Tested on: Klebsiella pneumoniae
# Test: Synergistic antibacterial activity against Klebsiella pneumoniae 1108/1989 producing KPC-3 assessed as meropenem MIC at 4 ug/ml by broth microdilution method
# Type: functional
# Conditions: dose 4 µg/ml
# How it was run: as §1
row,Compound,MIC [µg/mL]
1,N#C[C@@H]1CC[C@@H]2CN1C(=O)N2OS(=O)(=O)[O-].[Na+],≤ 0.12

# Tested on: Acinetobacter baumannii
# Test: Synergistic antibacterial activity against Acinetobacter baumannii PR408 producing OXA-24/40 assessed as cefepime MIC at 8 ug/ml by broth microdilution method
# Type: functional
# Conditions: dose 8 µg/ml
row,Compound,MIC [µg/mL]
1,N#C[C@@H]1CC[C@@H]2CN1C(=O)N2OS(=O)(=O)[O-].[Na+],8

# Tested on: Acinetobacter baumannii
# Test: Synergistic antibacterial activity against Acinetobacter baumannii PR420 producing OXA-23/24/40 assessed as meropenem MIC at 8 ug/ml by broth microdilution method
# Type: functional
# Conditions: dose 8 µg/ml
row,Compound,MIC [µg/mL]
1,N#C[C@@H]1CC[C@@H]2CN1C(=O)N2OS(=O)(=O)[O-].[Na+],8

# Tested on: Acinetobacter baumannii
# Test: Synergistic antibacterial activity against Acinetobacter baumannii PR381 producing OXA-24/40 assessed as meropenem MIC at 8 ug/ml by broth microdilution method
# Type: functional
# Conditions: dose 8 µg/ml
row,Compound,MIC [µg/mL]
1,N#C[C@@H]1CC[C@@H]2CN1C(=O)N2OS(=O)(=O)[O-].[Na+],> 16
